Where “and” joins values, the source holds several entries; their conditions need not be identical. Identical values can stand only once. Like-named read-outs stand apart in the source and are kept apart here.
Experiments:
tau = details: 2-week treatment, ventral horn spinal motoneurons and hippocampal CA3 mossy fibers, tau × amyloid precursor protein mice; cited from earlier work
pSer9-GSK3β [1] = details: cortex of CD1 mice; cited from earlier work
pSer9-GSK3β [2] = details: Tg2576 (APP) AD-transgenic mice; cited from earlier work
[3] = Plasma and brain exposure after 5-month repeated oral; type: in vivo, mouse; details: for Brain/plasma AUC(0–24 h) ratio / AUC(0–24 h) / Cmax/Cmin ratio / Cmin / Cmax: 5 months; for 0.002%/0.00067% AUC(0–24 h) ratio: 5 months in diet
Method in brief: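 Male WT mice received the test compound in diet (0.00067% or 0.002%) for 5 months. Blood was taken from the mandibular vein of awake mice into lithium heparin and centrifuged at 1500–2000g for 10 min at 4°C; plasma was stored at −80°C. Pons/cerebellum was dissected. Samples spanned 24 h; analytes were acetonitrile-precipitated and measured by LC-MS/MS.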

THY-Tau22 mice = experiment: Shape and spatial object recognition test; type: in vivo, mouse; details: for recognition index, shape episodic memory: Fig. 2A; for recognition index, shape episodic memory / recognition index, spatial episodic memory: means ± SEM; for recognition index, spatial episodic memory: Fig. 2B
Method in brief: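 Individually housed male THY-Tau22 and WT littermates (enriched environment, reverse light/dark cycle) received diet dosing from age 2 months for 4 or 6 months. Object recognition used a 59 × 59 × 30 cm PVC open field (black walls, white floor) with an overhead camera. Washout groups were tested for shape at 10 d and spatial memory at 17 d after cessation. Recognition index is reported as mean ± SEM.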

tau protein = type: in vivo, mouse; details: for change in tau phosphorylation at Ser199/202-Thr205 (AT8 signal): 6 months in diet, not significant
Method in brief: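 Cortex or hippocampus from THY-Tau22 mice given diet dosing for 6 months was homogenized in RIPA buffer (pH 7.5) with protease inhibitors, 1 μM okadaic acid and 100 mM NaF, then centrifuged at 16,000g for 10 min at 4°C. Protein (5 or 20 μg) was run on 4–12% Bis-Tris gels, transferred to PVDF and blocked in 5% milk. Primary antibodies were applied overnight at 4°C. Values are relative, n = 7–9/group.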

Ser9-GSK3β = experiment: Western blot of Ser9-GSK3β in hippocampus; type: in vivo, mouse; details: 2-week treatment, 0.002% and 0.02% in drinking water, THY-Tau22 mice
[4] = tested on: AT8 (pSer199/202-Thr205) tau; experiment: AT8 immunostaining, quantitative image analysis; type: in vivo, mouse; details: 6 months, cortex
Method in brief: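 Male THY-Tau22 mice received the test compound in diet (0.0002%, 0.002% or 0.02%) for 6 months from age 2 months. Hemibrains were immersion-postfixed 7 days at 4°C in 4% formaldehyde, and 20 μm serial sagittal cryostat sections were cut. AT8 immunostaining was quantified by virtual-slide scanning image analysis as mean positive cell bodies count. Dunnett tests were run on log-transformed data, n = 9 mice/group.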

neurofibrillary tangles = experiment: Neurofibrillary tangles, Gallyas silver staining; type: in vivo, mouse; details: 6 months
MIP-1α = experiment: Hippocampal mRNA expression, quantitative real-time RT-PCR; type: in vivo, mouse; details: 6 months, hippocampus
GFAP = experiment: as above; type: in vivo, mouse; details: 6 months in diet, hippocampus, THY-Tau22
cystatin F = experiment: as above; type: in vivo, mouse; details: 6 months in diet, hippocampus, THY-Tau22
APPxPS1 transgenic mice = experiment: Object recognition test in APPxPS1 transgenic mice; type: in vivo, mouse; details: data not shown
rats = details: object recognition test, acute treatment; cited from earlier work
mice = details: object recognition test, acute treatment; cited from earlier work
[5] = tested on: histamine H3-receptor (H3R); details: compared with ABT-239; cited from earlier work

C[C@@H]1CCCN1CCc1cc2cc(-c3ccc(C#N)cc3)ccc2o1 [ABT-239]
tau hyperphosphorylation (AT8 site) (tau): decreases tau hyperphosphorylation
levels of pSer9-GSK3β (inactive form of GSK3β) (pSer9-GSK3β [1]): increased the levels
reduction in hippocampal pSer9-GSK3β levels (pSer9-GSK3β [2]): reversed the reduction

CN1CCCC1CCNS(=O)(=O)c1ccc2c(c1)CN(CC1CCCCC1)CC2 (centres unmarked) [SAR110894]
Brain/plasma AUC(0–24 h) ratio ([3]; 0.00067% in diet): 3.5
AUC(0–24 h) ([3]; 0.00067% in diet, brain): 110 ng·h/g
AUC(0–24 h) ([3]; 0.00067% in diet, plasma): 31 ng·h/mL
Cmax/Cmin ratio ([3]; 0.00067% in diet, plasma): 1.4
Cmin ([3]; 0.00067% in diet, plasma): 1.26 ng/mL and 4.83 nM
Cmax/Cmin ratio ([3]; 0.00067% in diet, pons/cerebellum): 1.5
Brain/plasma AUC(0–24 h) ratio ([3]; 0.002% in diet): 3.5
AUC(0–24 h) ([3]; 0.002% in diet, brain): 390 ng·h/g
AUC(0–24 h) ([3]; 0.002% in diet, plasma): 110 ng·h/mL
Cmax ([3]; 0.002% in diet, plasma): 24.8 nM
Cmax/Cmin ratio ([3]; 0.002% in diet, plasma): 2.7
Cmin ([3]; 0.002% in diet, plasma): 2.44 ng/mL and 9.35 nM
Cmax ([3]; 0.002% in diet, plasma, male WT mice): 6.48 ng/mL
Cmax/Cmin ratio ([3]; 0.002% in diet, pons/cerebellum): 2.1
0.002%/0.00067% AUC(0–24 h) ratio ([3]; plasma): 3.5
0.002%/0.00067% AUC(0–24 h) ratio ([3]; pons/cerebellum): 3.5
deficit in shape episodic memory (THY-Tau22 mice; 0.00067% in diet, 4 months, THY-Tau22 mice, confirmatory study, Fig. 2C): no effect
deficit in spatial episodic memory (THY-Tau22 mice; 0.00067% in diet, 4 months, THY-Tau22 mice, confirmatory study, Fig. 2D): reduced the deficit
recognition index, shape episodic memory (THY-Tau22 mice; 0.002% in diet, THY-Tau22 mice, P = .0010): 64 ± 2%
recognition index, spatial episodic memory (THY-Tau22 mice; 0.002% in diet, THY-Tau22 mice, P = .0153): 58 ± 3%
procognitive effect on shape episodic memory after treatment washout (THY-Tau22 mice; 0.002% in diet, after 1 week of washout, Fig. 2C): still persisted
procognitive effect on spatial episodic memory after treatment washout (THY-Tau22 mice; 0.002% in diet, after 2 weeks of washout, Fig. 2D): still persisted
recognition index, shape episodic memory (THY-Tau22 mice; 0.02% in diet, THY-Tau22 mice, P = .0104): 61 ± 3%
recognition index, spatial episodic memory (THY-Tau22 mice; 0.02% in diet, THY-Tau22 mice, P = .0002): 60 ± 2%
cognitive deficits in THY-Tau22 mice (THY-Tau22 mice; administered during 4 or 6 months starting at the age of 2 months): prevented cognitive deficits
change in tau phosphorylation at pSer214 (tau protein; 0.002% in diet, 6 months, cortex, P = .0052): −35%
change in tau phosphorylation at pSer422 (tau protein; 0.002% in diet, 6 months, cortex, no effect, P = .3019): −20%
change in tau phosphorylation at pThr181 (AT270 signal) (tau protein; 0.002% in diet, 6 months, cortex, no effect, P = .4830): −16%
change in AD2 signal (tau protein; 0.002% in diet, 6 months, cortex, second independent Western blot evaluation, P = .0191, Fig. 4F): −37%
change in AD2 signal (tau protein; 0.002% in diet, 6 months, cortex, trend, P = .2766, Fig. 4B): −57%
change in total tau (Tau5 signal) (tau protein; 0.002% in diet, 6 months, cortex, unchanged, P = .0950): −17%
change in tau phosphorylation at residues 396/404 (AD2 signal) (tau protein; 0.002% in diet, 6 months, hippocampus, THY-Tau22, P = .0291): −37%
tau hyperphosphorylation (AD2 or AT8) (tau protein; 2-week treatment, 0.002% and 0.02% in drinking water, hippocampus, 5- to 6-month-old THY-Tau22 mice): no effect
change in tau phosphorylation at Ser199/202-Thr205 (AT8 signal) (tau protein; cortex, P = .8054, Fig. 4E): −29%
change in tau phosphorylation at Ser199/202-Thr205 (AT8 signal) (tau protein; hippocampus, P = .5560, Fig. 4D): −22%
tau hyperphosphorylation (AD2 or AT8 epitopes) (tau protein; acute administration 3 and 10 mg/kg orally, cingulate cortex, 3-month-old THY-Tau22 mice, data not shown): no effect
level of Ser9-GSK3β (inactive form of GSK3β) (Ser9-GSK3β): no effect
decrease in number of AT8-positive neuronal cell bodies ([4]; 0.002% in diet, THY-Tau22, P = .0010): 47%
intensity of AT8 immunostaining within neuronal cell bodies and fibers ([4]; 0.002% in diet, data not shown): marked decrease
decrease in number of AT8-positive neuronal cell bodies ([4]; 0.02% in diet, THY-Tau22, P = .0250): 32%
change in number of NFTs (neurofibrillary tangles; 0.002% in diet, cortex, P = .0001): −48%
change in number of NFTs (neurofibrillary tangles; 0.002% in diet, hippocampus, P < .0001): −25%
change in number of NFTs (neurofibrillary tangles; 0.02% in diet, amygdala, P = .0065): −31%
change in number of NFTs (neurofibrillary tangles; 0.02% in diet, cortex, P = .0019): −41%
change in number of NFTs (neurofibrillary tangles; 0.02% in diet, hippocampus, P = .0006): −22%
change in expression of MIP-1α (MIP-1α; 0.0002% in diet, THY-Tau22, P = .0087): −35%
change in expression of MIP-1α (MIP-1α; 0.002% in diet, THY-Tau22, P = .0184): −36%
expression of GFAP (GFAP): no effect
expression of cystatin F (cystatin F): no effect
memory deficits in APPxPS1 transgenic mice (APPxPS1 transgenic mice): decreased memory deficits
scopolamine-induced memory deficits (rats): prevented the occurrence
memory deficits induced by infusion of Aβ(25–35) (mice): decreased the memory deficits
affinity and selectivity for H3R [5]: higher affinity and selectivity than ABT-239
